Data set [1] has as its target Bromodomain-containing protein 2 (Homo sapiens) (UniProt P25440). The data set is described as follows: Binding affinity to BRD2(1) (unknown origin) assessed as increase in protein melting temperature at 50 umol by real-time PCR system based thermal shift assay. In short, it runs like this:
(§1)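 Bromodomain proteins in 10 mmol HEPES pH 7.5, 500 mmol NaCl at 75 μg/mL final; compound at 50 µmol final; SYPRO Orange probe at 1:1000. Four replicates per protein mixture. Melt curve read on a real-time PCR instrument, heating 25 °C to 99 °C at 1 °C/min under continuous fluorescence reading; binding taken as the rise in protein melting temperature.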

Data set [2] concerns the target Histone acetyltransferase p300 (Homo sapiens) (UniProt Q09472). The experiment in a line: Binding affinity to EP300 (unknown origin) assessed as increase in protein melting temperature at 50 umol by real-time PCR system based thermal shift assay. In short, it runs like this:
as §1

Data set [3] deals with SWI/SNF-related matrix-associated actin-dependent regulator of chromatin subfamily A member 4 (Homo sapiens) (UniProt P51532). The experiment in a line: Binding affinity to BRG1 (unknown origin) assessed as increase in protein melting temperature at 50 umol by real-time PCR system based thermal shift assay. The gist of the method:
as §1

Data set [4] has as its target T1, ATPase family AAA domain-containing protein 2 (Homo sapiens) (UniProt Q6PL18).
T1 sequence (whole entry): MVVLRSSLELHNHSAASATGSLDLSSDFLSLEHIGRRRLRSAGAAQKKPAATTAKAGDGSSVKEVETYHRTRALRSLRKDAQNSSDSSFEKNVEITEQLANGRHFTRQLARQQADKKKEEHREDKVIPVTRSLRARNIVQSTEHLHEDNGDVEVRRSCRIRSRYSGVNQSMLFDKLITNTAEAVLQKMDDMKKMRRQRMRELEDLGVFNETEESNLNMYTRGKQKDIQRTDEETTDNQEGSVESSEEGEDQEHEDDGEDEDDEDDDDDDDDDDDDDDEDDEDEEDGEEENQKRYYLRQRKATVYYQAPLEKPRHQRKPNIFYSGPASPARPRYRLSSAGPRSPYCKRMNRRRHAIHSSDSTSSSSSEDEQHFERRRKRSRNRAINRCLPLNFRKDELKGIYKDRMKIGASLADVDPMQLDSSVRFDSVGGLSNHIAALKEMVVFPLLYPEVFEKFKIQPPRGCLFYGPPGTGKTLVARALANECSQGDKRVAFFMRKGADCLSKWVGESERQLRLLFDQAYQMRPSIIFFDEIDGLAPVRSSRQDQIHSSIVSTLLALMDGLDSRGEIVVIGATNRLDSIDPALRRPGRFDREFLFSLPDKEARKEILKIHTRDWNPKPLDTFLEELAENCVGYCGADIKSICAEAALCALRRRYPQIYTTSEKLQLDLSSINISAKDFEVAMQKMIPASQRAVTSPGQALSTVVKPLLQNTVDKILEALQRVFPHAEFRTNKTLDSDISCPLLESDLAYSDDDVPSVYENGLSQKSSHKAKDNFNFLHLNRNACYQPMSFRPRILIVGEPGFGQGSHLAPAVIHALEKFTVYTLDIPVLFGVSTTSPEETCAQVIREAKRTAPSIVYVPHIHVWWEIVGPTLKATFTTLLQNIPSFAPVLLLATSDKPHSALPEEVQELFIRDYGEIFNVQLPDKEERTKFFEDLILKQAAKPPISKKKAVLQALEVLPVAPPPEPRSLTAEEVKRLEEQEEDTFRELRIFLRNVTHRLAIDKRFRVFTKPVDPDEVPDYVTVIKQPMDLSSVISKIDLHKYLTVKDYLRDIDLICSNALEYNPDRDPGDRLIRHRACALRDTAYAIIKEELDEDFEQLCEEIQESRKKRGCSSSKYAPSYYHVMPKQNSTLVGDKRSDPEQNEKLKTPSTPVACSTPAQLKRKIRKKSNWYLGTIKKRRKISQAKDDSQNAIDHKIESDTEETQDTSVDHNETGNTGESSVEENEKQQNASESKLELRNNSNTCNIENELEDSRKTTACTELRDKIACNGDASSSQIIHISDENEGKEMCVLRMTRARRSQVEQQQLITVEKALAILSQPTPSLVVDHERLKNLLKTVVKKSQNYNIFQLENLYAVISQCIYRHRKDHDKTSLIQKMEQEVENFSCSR
The data set is described as follows: Binding affinity to ATAD2 (unknown origin) assessed as increase in protein melting temperature at 50 umol by real-time PCR system based thermal shift assay. In short, it runs like this:
as §1

A short description of data set [5]: Stability in human liver microsomes assessed as clearance at 1 uM pre-incubated for 5 mins followed by NADPH addition and measured after 5 to 30 mins post NADPH addition by LC/MS/MS method. Type of data set: ADME. As to conditions: read-out: CLH. The gist of the method: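 Human liver microsomes (0.5 mg/mL) preincubated with 1 µM compound for 5 min at 37 °C in 0.1 M phosphate pH 7.4 with 1 mmol EDTA and 5 mmol MgCl2. Started with 1 mmol NADPH; sampled at 0, 5, 10 and 30 min. Quenched with equal volume of cold acetonitrile, vortexed, and centrifuged at 10,000 × g.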

In data set [6] the target is T2, CYP3A4 (Homo sapiens, UniProt P08684). The experiment in a line: Inhibition of CYP3A4 in human liver microsomes at 10 uM using midazolam substrate preincubated for 5 mins before NADPH addition and measured after 20 mins post NADPH addition. The format is ADME. As to conditions: probe midazolam. The gist of the method: (§2)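 Human liver microsomes 0.2 mg/mL, 1 mmol NADPH, 100 mmol phosphate pH 7.4, probe cocktail (10 μM midazolam, 100 μM testosterone, 10 μM dextromethorphan, 20 μM diclofenac, 100 μM phenacetin, 100 μM mephenytoin), test compound 10 μM or PBS; organic solvent <1%. 5 min preincubation at 37 °C, NADPH-generating system start, 20 min reaction; inhibition from metabolite formation relative to PBS.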
T2 sequence (P08684 whole entry): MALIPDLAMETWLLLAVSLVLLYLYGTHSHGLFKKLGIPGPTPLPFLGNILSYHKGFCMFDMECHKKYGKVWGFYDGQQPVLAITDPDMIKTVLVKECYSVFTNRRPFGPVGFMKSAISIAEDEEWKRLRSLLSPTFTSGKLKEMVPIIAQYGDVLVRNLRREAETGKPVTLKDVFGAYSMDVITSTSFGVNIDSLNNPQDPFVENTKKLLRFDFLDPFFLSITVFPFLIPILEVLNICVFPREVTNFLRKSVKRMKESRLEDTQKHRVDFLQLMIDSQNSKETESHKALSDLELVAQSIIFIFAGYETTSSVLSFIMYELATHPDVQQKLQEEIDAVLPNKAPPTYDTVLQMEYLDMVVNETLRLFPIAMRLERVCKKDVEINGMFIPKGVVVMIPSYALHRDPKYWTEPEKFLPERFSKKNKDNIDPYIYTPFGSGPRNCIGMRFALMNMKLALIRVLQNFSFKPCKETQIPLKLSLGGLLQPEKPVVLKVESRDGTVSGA
A general note: Liver microsomes are vesicles of endoplasmic reticulum, rich in cytochrome P450 enzymes.

In data set [7] the target is T2, CYP3A4. The data set is described as follows: Inhibition of CYP3A4 in human liver microsomes at 10 uM preincubated for 5 mins before NADPH addition and measured after 20 mins post NADPH addition. The format is ADME.
The target of the next data set is CYP2C19 (Homo sapiens, UniProt P33261). The data set is described as follows: Inhibition of CYP2C19 in human liver microsomes at 10 uM using mephenytoin substrate preincubated for 5 mins before NADPH addition and measured after 20 mins post NADPH addition. Type of data set: ADME. As to conditions: probe mephenytoin. The gist of the method: as §2
Sequence of CYP2C19 (P33261 whole entry): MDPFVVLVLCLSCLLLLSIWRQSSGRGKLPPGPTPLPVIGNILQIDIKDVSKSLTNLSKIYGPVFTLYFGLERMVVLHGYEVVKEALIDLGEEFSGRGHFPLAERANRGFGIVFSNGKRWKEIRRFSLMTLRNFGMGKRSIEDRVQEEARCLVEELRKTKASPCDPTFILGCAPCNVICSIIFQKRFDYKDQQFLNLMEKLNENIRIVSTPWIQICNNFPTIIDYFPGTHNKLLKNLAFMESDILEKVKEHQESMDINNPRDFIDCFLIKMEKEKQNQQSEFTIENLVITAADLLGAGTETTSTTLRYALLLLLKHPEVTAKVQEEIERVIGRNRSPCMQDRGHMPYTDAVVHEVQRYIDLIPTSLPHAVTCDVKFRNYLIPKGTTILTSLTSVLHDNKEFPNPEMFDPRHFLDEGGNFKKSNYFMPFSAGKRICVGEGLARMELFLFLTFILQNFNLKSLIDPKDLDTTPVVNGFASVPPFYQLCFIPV
The target of data set [8] is Bromodomain-containing protein 4 (Homo sapiens, UniProt O60885).
Another data set deals with MV4-11. The experiment in a line: Growth inhibition of human MV4-11 cells after 72 hrs by CellTiter-Glo luminescent cell viability assay. As to conditions: MV4-11, 72 h. A general note: In ATP-based viability assays light output follows the ATP content of the culture.

Structures are written as SMILES.

Sequence of Histone acetyltransferase p300 (Homo sapiens) (Q09472 whole entry): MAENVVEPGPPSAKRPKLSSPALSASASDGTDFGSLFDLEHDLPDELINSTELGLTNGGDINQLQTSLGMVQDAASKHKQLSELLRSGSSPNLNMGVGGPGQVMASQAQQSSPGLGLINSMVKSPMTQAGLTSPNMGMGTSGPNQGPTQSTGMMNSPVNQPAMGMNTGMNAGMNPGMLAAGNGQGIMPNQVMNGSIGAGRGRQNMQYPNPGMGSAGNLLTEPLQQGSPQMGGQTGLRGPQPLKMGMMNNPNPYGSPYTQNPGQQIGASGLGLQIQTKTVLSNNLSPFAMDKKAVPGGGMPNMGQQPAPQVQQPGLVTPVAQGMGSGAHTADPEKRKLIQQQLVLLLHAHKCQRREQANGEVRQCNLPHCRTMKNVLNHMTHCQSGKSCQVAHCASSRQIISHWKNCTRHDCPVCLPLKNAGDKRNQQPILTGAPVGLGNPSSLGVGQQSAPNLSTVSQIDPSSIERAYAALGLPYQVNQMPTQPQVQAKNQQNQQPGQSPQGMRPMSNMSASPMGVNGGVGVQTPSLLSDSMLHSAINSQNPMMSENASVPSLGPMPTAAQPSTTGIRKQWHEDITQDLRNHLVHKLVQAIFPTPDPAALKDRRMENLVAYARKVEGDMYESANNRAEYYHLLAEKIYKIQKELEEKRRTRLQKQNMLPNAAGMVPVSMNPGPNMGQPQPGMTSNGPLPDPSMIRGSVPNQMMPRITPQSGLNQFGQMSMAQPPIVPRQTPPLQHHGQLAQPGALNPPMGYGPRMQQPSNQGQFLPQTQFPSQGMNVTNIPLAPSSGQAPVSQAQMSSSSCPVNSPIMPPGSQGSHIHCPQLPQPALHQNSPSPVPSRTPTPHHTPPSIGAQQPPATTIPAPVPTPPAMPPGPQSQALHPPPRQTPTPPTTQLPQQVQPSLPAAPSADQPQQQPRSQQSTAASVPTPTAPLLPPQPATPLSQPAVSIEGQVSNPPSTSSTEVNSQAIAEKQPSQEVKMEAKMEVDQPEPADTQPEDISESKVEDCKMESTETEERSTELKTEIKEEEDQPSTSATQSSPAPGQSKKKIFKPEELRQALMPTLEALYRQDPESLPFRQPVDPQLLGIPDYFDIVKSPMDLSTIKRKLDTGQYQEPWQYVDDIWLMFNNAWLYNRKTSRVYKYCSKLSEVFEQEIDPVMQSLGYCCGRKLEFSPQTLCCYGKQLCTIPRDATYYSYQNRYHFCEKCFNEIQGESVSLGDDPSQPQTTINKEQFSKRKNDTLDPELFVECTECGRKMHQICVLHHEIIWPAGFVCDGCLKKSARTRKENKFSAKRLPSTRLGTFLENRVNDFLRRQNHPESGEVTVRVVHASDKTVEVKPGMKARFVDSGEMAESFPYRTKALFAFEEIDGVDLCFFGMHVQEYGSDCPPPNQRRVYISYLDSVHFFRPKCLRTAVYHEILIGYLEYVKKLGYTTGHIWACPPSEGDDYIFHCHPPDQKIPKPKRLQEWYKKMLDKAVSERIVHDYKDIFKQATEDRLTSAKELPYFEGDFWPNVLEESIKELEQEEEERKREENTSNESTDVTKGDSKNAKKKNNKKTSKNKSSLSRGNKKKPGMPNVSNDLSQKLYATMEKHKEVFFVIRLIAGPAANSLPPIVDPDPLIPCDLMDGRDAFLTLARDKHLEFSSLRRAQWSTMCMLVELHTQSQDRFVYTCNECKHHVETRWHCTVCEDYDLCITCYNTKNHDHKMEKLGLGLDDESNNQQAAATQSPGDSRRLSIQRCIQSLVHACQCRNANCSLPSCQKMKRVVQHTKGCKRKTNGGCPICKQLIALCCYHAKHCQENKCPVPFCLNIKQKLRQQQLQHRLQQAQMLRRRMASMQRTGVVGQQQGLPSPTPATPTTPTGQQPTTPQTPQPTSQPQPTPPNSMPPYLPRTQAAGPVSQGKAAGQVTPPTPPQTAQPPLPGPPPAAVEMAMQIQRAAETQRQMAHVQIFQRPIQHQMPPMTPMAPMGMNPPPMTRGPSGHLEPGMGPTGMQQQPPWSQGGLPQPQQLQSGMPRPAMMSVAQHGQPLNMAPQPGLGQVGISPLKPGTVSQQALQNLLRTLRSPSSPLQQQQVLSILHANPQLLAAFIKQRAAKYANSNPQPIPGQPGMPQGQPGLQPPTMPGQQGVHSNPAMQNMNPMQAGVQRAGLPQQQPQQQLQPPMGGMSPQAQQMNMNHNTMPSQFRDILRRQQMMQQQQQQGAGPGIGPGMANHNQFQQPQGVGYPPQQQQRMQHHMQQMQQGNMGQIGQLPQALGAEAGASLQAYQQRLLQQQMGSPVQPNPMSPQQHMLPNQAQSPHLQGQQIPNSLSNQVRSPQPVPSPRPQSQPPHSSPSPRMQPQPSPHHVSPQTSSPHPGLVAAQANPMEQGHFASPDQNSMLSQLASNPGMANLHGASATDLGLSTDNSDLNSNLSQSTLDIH
Sequence of SWI/SNF-related matrix-associated actin-dependent regulator of chromatin subfamily A member 4 (Homo sapiens) (P51532 whole entry): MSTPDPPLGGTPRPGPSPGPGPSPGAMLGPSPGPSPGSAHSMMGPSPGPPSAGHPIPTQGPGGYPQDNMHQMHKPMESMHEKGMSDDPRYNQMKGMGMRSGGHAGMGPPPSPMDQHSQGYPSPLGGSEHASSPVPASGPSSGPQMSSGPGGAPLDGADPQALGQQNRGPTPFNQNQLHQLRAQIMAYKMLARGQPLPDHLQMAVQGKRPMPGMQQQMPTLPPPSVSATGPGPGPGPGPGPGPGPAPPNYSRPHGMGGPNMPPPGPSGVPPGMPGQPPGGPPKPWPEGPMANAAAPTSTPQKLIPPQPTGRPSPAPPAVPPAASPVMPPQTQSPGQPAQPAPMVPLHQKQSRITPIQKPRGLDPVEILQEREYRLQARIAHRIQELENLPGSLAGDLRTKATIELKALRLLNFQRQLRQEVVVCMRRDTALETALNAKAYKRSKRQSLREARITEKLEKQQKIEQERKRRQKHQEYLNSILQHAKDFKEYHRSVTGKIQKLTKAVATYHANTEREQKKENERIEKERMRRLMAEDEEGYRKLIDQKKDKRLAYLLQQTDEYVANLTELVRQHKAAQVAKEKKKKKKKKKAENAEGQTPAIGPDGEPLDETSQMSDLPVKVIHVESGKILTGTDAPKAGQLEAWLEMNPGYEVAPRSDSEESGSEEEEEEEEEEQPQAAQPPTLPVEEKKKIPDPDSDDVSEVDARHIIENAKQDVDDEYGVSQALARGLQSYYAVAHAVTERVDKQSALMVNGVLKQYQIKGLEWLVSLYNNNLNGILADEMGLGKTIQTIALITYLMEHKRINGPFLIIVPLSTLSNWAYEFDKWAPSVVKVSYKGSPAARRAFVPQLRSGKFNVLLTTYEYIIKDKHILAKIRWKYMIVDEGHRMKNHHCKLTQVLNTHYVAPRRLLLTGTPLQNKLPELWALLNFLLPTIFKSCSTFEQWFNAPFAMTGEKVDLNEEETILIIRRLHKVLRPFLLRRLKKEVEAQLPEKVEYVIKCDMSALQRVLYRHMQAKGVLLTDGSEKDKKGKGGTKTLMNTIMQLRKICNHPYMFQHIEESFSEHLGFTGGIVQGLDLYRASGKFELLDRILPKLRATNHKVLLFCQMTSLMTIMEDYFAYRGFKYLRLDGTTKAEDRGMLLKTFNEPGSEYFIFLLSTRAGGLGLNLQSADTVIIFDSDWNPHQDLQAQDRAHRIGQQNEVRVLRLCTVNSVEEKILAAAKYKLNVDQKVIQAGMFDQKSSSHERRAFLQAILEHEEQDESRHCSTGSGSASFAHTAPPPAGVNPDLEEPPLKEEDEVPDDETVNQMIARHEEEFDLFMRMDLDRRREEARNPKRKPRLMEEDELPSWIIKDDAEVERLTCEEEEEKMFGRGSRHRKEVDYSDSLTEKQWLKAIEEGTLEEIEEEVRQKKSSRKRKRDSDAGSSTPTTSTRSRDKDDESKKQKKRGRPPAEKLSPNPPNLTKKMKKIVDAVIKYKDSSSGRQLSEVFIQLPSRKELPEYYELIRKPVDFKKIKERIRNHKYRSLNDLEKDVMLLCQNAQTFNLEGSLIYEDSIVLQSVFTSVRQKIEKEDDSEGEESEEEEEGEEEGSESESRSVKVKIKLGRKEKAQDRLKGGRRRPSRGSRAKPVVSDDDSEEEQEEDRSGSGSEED

In general, ΔTm refers to the change in melting temperature against a reference sample. Broadly, the inhibition is how much of the control response was suppressed. As a reminder, the IC50 is the midpoint of a concentration-inhibition curve. As to `COc1ccc(-c2csc(=O)[nH]2)cc1S(=O)(=O)NC1CCCC1`, the ΔTm stood at 2.82 °C in data set [1]; 0.49 °C in [2]; 0.41 °C in [3]; 1.36 °C in [4]; 5.19 °C in [8]. Moreover, the microsomal CLint at 1 µM in data set [5] is 56 µL/min/mg. For the same compound, the inhibition at 20 min, 10 µM came to 20% against CYP3A4 [6], 30% at CYP3A4 [7] and 26% on CYP2C19. The compound further registered an IC50 with MV4-11 of 547 nM.
Consider `Cc1c(Br)cc(-c2csc(=O)[nH]2)cc1S(=O)(=O)NC1CCCC1`, for which the ΔTm in data set [1] is 5.92 °C; in data set [2], -1.01 °C; in data set [3] it was 0.94 °C; in [4], 3.42 °C; in data set [8], 9.22 °C. In addition, in [5], the microsomal CLint at 1 µM came to 84 µL/min/mg. The results for the inhibition at 20 min, 10 µM against CYP3A4 [6], against CYP3A4 [7] and on CYP2C19 were 42%, 53% and 28%, respectively. The compound also yielded an IC50 in the data set with MV4-11 of 141 nM.
Regarding `Cc1c(N)cc(-c2csc(=O)[nH]2)cc1S(=O)(=O)NC1CCCC1`, the ΔTm in [1] was determined as 5.04 °C; in [2], 0.19 °C; in data set [3] it was 0.57 °C; in data set [4] it was 2.7 °C; in data set [8], 7.25 °C. For the same compound, the microsomal CLint at 1 µM in data set [5] was found to be 66 µL/min/mg. For the same compound, the inhibition at 20 min, 10 µM was 42% at CYP3A4 [6], 46% against CYP3A4 [7] and 3% against CYP2C19. This compound showed a 50% inhibitory concentration (IC50) in the data set on MV4-11 of 184 nM.
Consider `Nc1ccc(-c2csc(=O)[nH]2)cc1S(=O)(=O)NC1CCCC1`, for which the ΔTm in data set [1] was 4.06 °C; in [2], -0.08 °C; in data set [3], 0.39 °C; in data set [4], 3.28 °C; in data set [8] it was 7.76 °C. Moreover, the microsomal CLint at 1 µM in data set [5] is 20 µL/min/mg. For the same compound, the values for the inhibition at 20 min, 10 µM against CYP3A4 [6], against CYP3A4 [7] and on CYP2C19 were 70%, 82% and 57%, respectively. In addition, half-maximal inhibition in the data set with MV4-11 (IC50) required 289 nM.
As to `Cc1ccc(-c2csc(=O)[nH]2)cc1S(=O)(=O)NC1CCCC1`, the ΔTm in data set [1] was 3.47 °C; in data set [2] it was -0.17 °C; in data set [3], 0.69 °C; in data set [4] it was 1.44 °C; in data set [8], 6.3 °C. In data set [5], the microsomal CLint at 1 µM was found to be 128 µL/min/mg. Also, the results for the inhibition at 20 min, 10 µM against CYP3A4 [6], against CYP3A4 [7] and against CYP2C19 were 62%, 68% and 45%, respectively. In the data set with MV4-11, this compound returned an IC50 of 459 nM.
For the compound `O=C(Nc1cc(-c2csc(=O)[nH]2)cc(S(=O)(=O)NC2CCCC2)c1)C1CC1`, the ΔTm in data set [1] was 5.63 °C; in data set [2], -0.54 °C; in data set [3], 1.03 °C; in data set [4] it was 3.55 °C; in data set [8], 8.48 °C. The microsomal CLint at 1 µM in [5] stood at 74 µL/min/mg. Also, the inhibition at 20 min, 10 µM against CYP3A4 [6] worked out at 14%; on CYP3A4 [7], 21%; on CYP2C19, 32%. The compound also displayed an IC50 in the data set on MV4-11 of 228 nM.

The record behind these values is ChEMBL document CHEMBL3407418, “Fragment-based drug discovery of 2-thiazolidinones as BRD4 inhibitors: 2. Structure-based optimization” (J Med Chem, 2015).
